Assay results as given in ChEMBL document CHEMBL5678815 (Clin Cancer Res, 2017).
Active and inactive are the calls of the source. No cut-off for these calls is given here.

What was measured:
[1] = biological target: Calcium/calmodulin-dependent protein kinase kinase 2 (Homo sapiens) (UniProt Q96RR4); assay: Inhibition of human CAMKK2 assessed as remaining activity at 1 uM by ATP-competition binding assay relative to control
Summary of the method: (§1)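 KINOMEscan ATP-site-dependent competition binding panel of 395 human kinases, with compound tested at 1 μM. Binding is reported as remaining signal relative to control.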

[2] = biological target: Macrophage colony-stimulating factor 1 receptor (Homo sapiens) (UniProt P07333); assay: Inhibition of human CSF1R assessed as remaining activity at 1 uM by ATP-competition binding assay relative to control; summary of the method: as §1
[3] = biological target: Casein kinase I isoform gamma-2 (Homo sapiens) (UniProt P78368); assay: Inhibition of human CSNK1G2 assessed as remaining activity at 1 uM by ATP-competition binding assay relative to control; summary of the method: as §1
Sequence of Casein kinase I isoform gamma-2 (Homo sapiens) (P78368 whole entry, looked up, canonical isoform): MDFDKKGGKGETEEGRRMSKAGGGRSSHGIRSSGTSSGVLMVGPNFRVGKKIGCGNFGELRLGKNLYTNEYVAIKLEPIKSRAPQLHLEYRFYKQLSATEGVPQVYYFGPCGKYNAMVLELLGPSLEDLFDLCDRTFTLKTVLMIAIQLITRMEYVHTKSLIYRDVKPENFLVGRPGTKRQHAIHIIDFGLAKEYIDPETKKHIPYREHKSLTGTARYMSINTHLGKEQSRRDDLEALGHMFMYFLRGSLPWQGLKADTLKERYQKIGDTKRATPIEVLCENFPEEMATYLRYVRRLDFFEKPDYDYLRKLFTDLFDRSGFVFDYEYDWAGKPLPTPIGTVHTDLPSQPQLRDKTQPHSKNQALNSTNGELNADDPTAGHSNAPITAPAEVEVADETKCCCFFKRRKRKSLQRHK

[4] = biological target: Casein kinase II subunit alpha (Homo sapiens) (UniProt P68400); assay: Inhibition of human CSNK2A1 assessed as remaining activity at 1 uM by ATP-competition binding assay relative to control; summary of the method: as §1
[5] = biological target: Death-associated protein kinase 2 (Homo sapiens) (UniProt Q9UIK4); assay: Inhibition of human DAPK2 assessed as remaining activity at 1 uM by ATP-competition binding assay relative to control; summary of the method: as §1
Sequence of Death-associated protein kinase 2 (Homo sapiens) (Q9UIK4 whole entry, looked up): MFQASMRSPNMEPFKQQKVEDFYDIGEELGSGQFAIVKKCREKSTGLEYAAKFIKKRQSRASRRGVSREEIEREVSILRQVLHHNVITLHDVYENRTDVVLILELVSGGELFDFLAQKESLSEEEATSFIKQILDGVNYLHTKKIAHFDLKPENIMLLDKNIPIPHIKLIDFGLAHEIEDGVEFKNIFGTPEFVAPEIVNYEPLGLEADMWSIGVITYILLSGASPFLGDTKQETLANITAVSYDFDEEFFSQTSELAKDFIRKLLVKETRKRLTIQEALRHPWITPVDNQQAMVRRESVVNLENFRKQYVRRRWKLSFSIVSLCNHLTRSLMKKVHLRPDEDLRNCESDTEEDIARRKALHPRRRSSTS

[6] = biological target: Ephrin type-A receptor 1 (Homo sapiens) (UniProt P21709); assay: Inhibition of human EPHA1 assessed as remaining activity at 1 uM by ATP-competition binding assay relative to control; summary of the method: as §1
[7] = biological target: Ephrin type-A receptor 2 (Homo sapiens) (UniProt P29317); assay: Inhibition of human EPHA2 assessed as remaining activity at 1 uM by ATP-competition binding assay relative to control; summary of the method: as §1
Sequence of Ephrin type-A receptor 2 (Homo sapiens) (P29317 whole entry): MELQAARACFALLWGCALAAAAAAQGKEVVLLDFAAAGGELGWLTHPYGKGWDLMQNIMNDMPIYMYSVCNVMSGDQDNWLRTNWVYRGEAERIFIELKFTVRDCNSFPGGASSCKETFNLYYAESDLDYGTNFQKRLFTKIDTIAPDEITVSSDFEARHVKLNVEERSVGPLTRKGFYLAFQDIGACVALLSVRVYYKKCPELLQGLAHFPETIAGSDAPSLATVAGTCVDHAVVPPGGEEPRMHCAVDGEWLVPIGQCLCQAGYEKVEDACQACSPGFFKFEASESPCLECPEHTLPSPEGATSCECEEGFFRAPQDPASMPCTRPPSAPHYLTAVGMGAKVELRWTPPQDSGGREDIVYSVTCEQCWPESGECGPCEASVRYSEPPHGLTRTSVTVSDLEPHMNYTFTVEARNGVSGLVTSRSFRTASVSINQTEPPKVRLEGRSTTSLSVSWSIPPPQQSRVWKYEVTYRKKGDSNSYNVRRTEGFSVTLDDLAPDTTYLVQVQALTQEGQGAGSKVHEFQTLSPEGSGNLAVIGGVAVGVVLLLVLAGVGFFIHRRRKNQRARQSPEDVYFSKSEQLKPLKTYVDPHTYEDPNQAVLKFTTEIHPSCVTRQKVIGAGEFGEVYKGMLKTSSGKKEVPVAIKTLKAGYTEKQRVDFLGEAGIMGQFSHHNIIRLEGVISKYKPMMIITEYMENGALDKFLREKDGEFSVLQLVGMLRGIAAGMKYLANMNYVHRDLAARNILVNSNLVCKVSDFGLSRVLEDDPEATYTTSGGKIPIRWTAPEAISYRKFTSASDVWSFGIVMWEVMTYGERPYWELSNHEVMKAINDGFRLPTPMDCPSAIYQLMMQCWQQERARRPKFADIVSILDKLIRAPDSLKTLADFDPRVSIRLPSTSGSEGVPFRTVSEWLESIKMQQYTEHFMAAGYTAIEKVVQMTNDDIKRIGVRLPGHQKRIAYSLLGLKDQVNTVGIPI

[8] = tested on: Receptor-type tyrosine-protein kinase FLT3 (Homo sapiens), P36888 [D835H]; assay: Inhibition of human FLT3 D835H mutant assessed as remaining activity at 1 uM by ATP-competition binding assay relative to control
Summary of the method: (§2)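 Single-point profiling at 1μM in an ATP-site-dependent competition binding assay across a panel of 395 human kinases, including mutant forms. The read-out is kinase binding signal in the presence of test agent, expressed as inhibition relative to the control signal. This screen assessed noncovalent binding interactions.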

[9] = tested on: Epidermal growth factor receptor (Homo sapiens), P00533 [L861Q]; assay: Inhibition of human EGFR L861Q mutant assessed as remaining activity at 1 uM by ATP-competition binding assay relative to control
Summary of the method: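 KINOMEscan ATP-site-dependent competition binding assay across a 395-kinase human panel including mutants; compound tested at 1μM; binding expressed relative to control signal.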

[10] = biological target: Mast/stem cell growth factor receptor Kit (Homo sapiens) (UniProt P10721); assay: Inhibition of human KIT assessed as remaining activity at 1 uM by ATP-competition binding assay relative to control; summary of the method: as §2
Sequence of Mast/stem cell growth factor receptor Kit (Homo sapiens) (P10721 whole entry): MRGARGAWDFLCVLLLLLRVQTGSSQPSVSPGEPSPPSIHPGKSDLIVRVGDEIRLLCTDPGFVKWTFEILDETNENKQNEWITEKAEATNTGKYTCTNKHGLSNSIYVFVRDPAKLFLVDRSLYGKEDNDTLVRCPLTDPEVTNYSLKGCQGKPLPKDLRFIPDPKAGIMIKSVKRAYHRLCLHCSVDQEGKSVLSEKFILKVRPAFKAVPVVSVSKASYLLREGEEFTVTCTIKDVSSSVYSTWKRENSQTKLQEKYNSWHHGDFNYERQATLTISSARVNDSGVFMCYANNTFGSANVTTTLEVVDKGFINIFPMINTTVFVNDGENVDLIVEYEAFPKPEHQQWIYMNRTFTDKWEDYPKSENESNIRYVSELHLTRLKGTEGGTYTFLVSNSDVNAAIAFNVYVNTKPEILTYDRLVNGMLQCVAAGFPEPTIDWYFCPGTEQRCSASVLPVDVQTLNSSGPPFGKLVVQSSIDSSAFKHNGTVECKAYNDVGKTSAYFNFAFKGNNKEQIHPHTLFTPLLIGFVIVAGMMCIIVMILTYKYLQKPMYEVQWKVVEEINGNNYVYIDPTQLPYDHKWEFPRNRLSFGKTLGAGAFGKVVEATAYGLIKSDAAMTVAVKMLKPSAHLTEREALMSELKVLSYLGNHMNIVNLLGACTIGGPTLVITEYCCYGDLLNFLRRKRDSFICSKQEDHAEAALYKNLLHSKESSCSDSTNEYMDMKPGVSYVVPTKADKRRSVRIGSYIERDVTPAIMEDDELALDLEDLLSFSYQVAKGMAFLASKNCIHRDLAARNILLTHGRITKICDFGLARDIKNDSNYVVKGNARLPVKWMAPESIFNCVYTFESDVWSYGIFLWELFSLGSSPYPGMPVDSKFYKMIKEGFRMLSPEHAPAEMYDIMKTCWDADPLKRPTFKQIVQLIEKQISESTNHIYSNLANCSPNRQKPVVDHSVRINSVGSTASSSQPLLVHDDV

[11] = tested on: Mast/stem cell growth factor receptor Kit (Homo sapiens), P10721 [L576P]; assay: Inhibition of human KIT L576P mutant assessed as remaining activity at 1 uM by ATP-competition binding assay relative to control; summary of the method: as §2
Sequence of Mast/stem cell growth factor receptor Kit (Homo sapiens), P10721 [L576P] (P10721 whole entry L576P): as the sequence (P10721 whole entry) above, with L576P counted along it

[12] = biological target: 3-phosphoinositide-dependent protein kinase 1 (Homo sapiens) (UniProt O15530); assay: Inhibition of human PDPK1 assessed as remaining activity at 1 uM by ATP-competition binding assay relative to control; summary of the method: as §2
[13] = biological target: Serine/threonine-protein kinase PAK 6 (Homo sapiens) (UniProt Q9NQU5); assay: Inhibition of human PAK6 assessed as remaining activity at 1 uM by ATP-competition binding assay relative to control; summary of the method: as §2
Sequence of Serine/threonine-protein kinase PAK 6 (Homo sapiens) (Q9NQU5 whole entry, looked up): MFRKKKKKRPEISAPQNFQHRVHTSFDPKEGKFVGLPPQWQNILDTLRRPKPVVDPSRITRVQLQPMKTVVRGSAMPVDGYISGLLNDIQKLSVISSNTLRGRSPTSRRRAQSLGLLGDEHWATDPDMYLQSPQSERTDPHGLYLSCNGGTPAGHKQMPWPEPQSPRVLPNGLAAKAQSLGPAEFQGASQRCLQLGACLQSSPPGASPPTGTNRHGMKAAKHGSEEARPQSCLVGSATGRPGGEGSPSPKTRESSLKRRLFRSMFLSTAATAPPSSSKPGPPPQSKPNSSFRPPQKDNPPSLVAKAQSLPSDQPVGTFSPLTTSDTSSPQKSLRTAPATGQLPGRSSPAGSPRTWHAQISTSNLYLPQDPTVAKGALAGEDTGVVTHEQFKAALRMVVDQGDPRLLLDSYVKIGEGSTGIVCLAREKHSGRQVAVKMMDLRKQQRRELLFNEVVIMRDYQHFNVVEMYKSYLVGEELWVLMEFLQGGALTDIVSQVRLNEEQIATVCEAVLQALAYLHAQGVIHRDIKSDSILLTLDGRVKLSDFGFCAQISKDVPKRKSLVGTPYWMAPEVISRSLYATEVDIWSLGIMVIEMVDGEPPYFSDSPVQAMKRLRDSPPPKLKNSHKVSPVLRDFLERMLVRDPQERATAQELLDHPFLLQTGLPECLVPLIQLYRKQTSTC

[14] = tested on: Proto-oncogene tyrosine-protein kinase receptor Ret (Homo sapiens), P07949 [M918T]; assay: Inhibition of human RET M918T assessed as remaining activity at 1 uM by ATP-competition binding assay relative to control
Summary of the method: (§3)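 Single-concentration (1 μM) screen in an ATP-site-dependent competition binding assay (KINOMEscan, outsourced) covering 395 human kinases, mutants included. Non-covalent binding was read as the remaining signal relative to the control signal.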

[15] = biological target: Ribosomal protein S6 kinase alpha-4 (Homo sapiens) (UniProt O75676); assay: Inhibition of human RPS6KA4 assessed as remaining activity at 1 uM by ATP-competition binding assay relative to control; summary of the method: as §3
Sequence of Ribosomal protein S6 kinase alpha-4 (Homo sapiens) (O75676 whole entry, looked up): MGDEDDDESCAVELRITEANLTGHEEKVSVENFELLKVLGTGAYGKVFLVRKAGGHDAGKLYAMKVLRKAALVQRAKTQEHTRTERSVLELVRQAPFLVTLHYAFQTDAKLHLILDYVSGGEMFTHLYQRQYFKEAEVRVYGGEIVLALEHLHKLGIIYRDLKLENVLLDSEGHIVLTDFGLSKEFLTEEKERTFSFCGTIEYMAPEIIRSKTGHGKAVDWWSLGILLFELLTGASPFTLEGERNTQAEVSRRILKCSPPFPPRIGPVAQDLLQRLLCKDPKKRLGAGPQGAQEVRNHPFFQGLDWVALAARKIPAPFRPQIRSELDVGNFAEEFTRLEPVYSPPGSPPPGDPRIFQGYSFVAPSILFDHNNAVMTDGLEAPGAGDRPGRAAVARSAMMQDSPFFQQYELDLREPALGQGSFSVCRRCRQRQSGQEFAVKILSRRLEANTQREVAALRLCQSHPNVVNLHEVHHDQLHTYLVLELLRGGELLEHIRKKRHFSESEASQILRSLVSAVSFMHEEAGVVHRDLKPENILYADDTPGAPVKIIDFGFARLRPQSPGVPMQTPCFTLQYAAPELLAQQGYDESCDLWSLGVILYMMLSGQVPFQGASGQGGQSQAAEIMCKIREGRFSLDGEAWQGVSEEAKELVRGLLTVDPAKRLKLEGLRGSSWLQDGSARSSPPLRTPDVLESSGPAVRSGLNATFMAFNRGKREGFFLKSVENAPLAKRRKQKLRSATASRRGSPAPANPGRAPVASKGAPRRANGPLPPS

[16] = biological target: SRSF protein kinase 1 (Homo sapiens) (UniProt Q96SB4); assay: Inhibition of human SRPK1 assessed as remaining activity at 1 uM by ATP-competition binding assay relative to control; summary of the method: as §3
[17] = biological target: SRSF protein kinase 2 (Homo sapiens) (UniProt P78362); assay: Inhibition of human SRPK2 assessed as remaining activity at 1 uM by ATP-competition binding assay relative to control; summary of the method: as §3
Sequence of SRSF protein kinase 2 (Homo sapiens) (P78362 whole entry, looked up): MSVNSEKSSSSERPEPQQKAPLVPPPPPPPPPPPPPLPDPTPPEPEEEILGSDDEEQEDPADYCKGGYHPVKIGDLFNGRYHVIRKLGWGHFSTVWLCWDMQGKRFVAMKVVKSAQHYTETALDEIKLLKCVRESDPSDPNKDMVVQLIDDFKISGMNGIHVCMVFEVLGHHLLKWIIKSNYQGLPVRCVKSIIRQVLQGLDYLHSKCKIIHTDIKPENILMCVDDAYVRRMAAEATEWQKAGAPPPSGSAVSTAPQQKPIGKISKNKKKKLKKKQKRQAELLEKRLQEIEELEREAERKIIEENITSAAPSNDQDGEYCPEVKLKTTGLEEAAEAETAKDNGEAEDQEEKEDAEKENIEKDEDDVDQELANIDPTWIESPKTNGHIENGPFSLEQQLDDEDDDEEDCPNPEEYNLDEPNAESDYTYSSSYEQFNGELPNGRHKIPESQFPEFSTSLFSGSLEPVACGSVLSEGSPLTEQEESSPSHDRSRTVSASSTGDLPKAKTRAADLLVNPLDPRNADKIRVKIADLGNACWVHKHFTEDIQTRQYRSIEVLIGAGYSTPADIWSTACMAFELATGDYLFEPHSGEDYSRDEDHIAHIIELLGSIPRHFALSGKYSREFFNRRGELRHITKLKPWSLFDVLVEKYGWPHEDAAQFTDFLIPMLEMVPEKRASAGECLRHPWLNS

[18] = biological target: NT-3 growth factor receptor (Homo sapiens) (UniProt Q16288); assay: Inhibition of human TRKC assessed as remaining activity at 1 uM by ATP-competition binding assay relative to control; summary of the method: as §3
[19] = biological target: Tyrosine-protein kinase Tec (Homo sapiens) (UniProt P42680); assay: Inhibition of human TEC at < 100 nM by ATP-Competition Binding Assay
[20] = tested on: Splenocyte; assay: In vivo inhibition of BCR signaling in female […] mouse assessed as CD69 expression at 1.3 mg/kg, po administered and measured after stimulation with anti-IgM for 18 h by flow cytometry analysis; assay type: functional, organism-based
Summary of the method: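 Female C57BL/6 mice (5 per group per dose) were gavaged orally at 0.1–30 mg/kg. At 3 h, splenocytes were stimulated with anti-mouse IgM 10 μg/mL for 18 h at 37°C, 5% CO2. After Fc block, cells were stained for CD19 and CD69 with 7-AAD viability dye; >5,000 gated CD19+ cells acquired by flow cytometry.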

[21] = tested on: Splenocyte; assay: In vivo inhibition of BCR signaling in female […] mouse assessed as change in phospho-S6 expression at 25 mg/kg, po administered and measured after stimulation with anti-IgM for 18 h by flow cytometry analysis; assay type: functional, organism-based
Summary of the method: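 Female C57BL/6 mice (5/group) received vehicle or 25 mg/kg drug by oral gavage at time zero, with spleens taken at time points from 3 to 24 h. Splenocytes were stimulated ex vivo with goat anti-mouse IgM at 10μg/mL for 18 h at 37°C in 5% CO2, then Fc-blocked and stained for CD19 plus CD69, CD86 or phospho-S6(S235/236), with 7-AAD to exclude dead cells. Read-out was flow cytometry on >5,000 gated CD19+ cells, compared with vehicle.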

[22] = Antitumor activity against human CLL mononuclear cells xenografted NSG mouse assessed as reduction in the phosphorylation of PLCgamma2 at 0.3 mg/ml preadministered with compound via drinking water and measured after 3 weeks by flow cytometry analysis relative to control; assay type: functional, CLL mononuclear cell; parameters: scale not given: the % may be the effect or the level left
Summary of the method: (§4)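 Primary CLL patient mononuclear cells (1 × 10^8 per mouse) engrafted into NSG mice on day 0 after busulfan priming on day −1. Vehicle or drug was given in drinking water from day −1. Mice were killed 3 weeks after engraftment; spleens homogenized, filtered and RBC-lysed; whole blood collected. Six patients, 2–5 mice per patient; paired t-test per patient.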

[23] = tested on: CLL mononuclear cell; assay: Antileukemic activity against human CLL mononuclear cells xenografted NSG mouse assessed as reduction in ki67 cells at 0.3 mg/ml preadministered with compound via drinking water and measured after 3 weeks by flow cytometry analysis; assay type: functional, cell-based; summary of the method: as §4

CC#CC(=O)N1CCC[C@H]1c1nc(-c2ccc(C(=O)Nc3ccccn3)cc2)c2c(N)nccn12 [ACALABRUTINIB]
Activity [1]: 93% | Activity [2]: 84% | Activity [3]: 82% | Activity [4]: 54% | Activity [5]: 80% | Activity [6]: 76% | Activity [7]: 91% | Activity [8]: 86% | Activity [9]: 84% | Activity [10]: 84% | Activity [11]: 63% | Activity [12]: 67% | Activity [13]: 94% | Activity [14]: 71% | Activity [15]: 90% | Activity [16]: 67% | Activity [17]: 85% | Activity [18]: 99% | inhibition [19]: Active | Activity [20]: Active | Activity [21]: Active | Activity [22]: 68% | Activity [23]: Active
